# pEC50: −log10 of the molar value. Calls of active or inactive are those of the source. No cut-off for these calls is given here.
# Legend:
# [1] = biological target: T1, Urotensin-2 receptor (Homo sapiens, UniProt Q9UKP6); assay: Displacement of [125I]urotensin 2 from human UT receptor expressed in CHO-K1 cells; type: cell-based
# T1 sequence (Q9UKP6 whole entry): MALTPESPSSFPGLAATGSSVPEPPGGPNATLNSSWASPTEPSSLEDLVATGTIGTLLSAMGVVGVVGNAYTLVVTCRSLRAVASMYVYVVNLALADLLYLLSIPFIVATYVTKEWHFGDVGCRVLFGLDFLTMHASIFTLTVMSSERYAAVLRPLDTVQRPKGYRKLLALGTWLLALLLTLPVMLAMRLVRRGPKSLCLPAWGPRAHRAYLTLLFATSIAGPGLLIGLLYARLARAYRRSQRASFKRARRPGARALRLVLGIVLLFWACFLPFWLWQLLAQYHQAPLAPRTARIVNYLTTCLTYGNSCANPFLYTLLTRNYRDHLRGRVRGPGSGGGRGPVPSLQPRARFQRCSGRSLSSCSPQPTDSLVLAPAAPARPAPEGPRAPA
# [2] = species on record: Rattus norvegicus; assay: Maximum contractile response of thoracic aorta in albino Wistar rat after 30 min; type: functional; details: for pEC50: 0.5 h
# [3] = species on record: Rattus norvegicus; assay: Maximum contractile response of thoracic aorta in albino Wistar rat in the presence of human urotensin 2 after 30 min; type: functional; details: 0.5 h
# In short: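 Thoracic aorta from male albino Wistar rats (275–350 g), decapitated under ether anesthesia, was cut into paired strips in oxygenated Krebs–Henseleit and recorded isotonically under 5 mN load. The control strip received cumulative hU-II. The test strip received the antagonist for 30 min, then cumulative hU-II. KCl 80 mM at the end gave the maximal contraction. pK_B = log(dose ratio − 1) − log[antagonist], slope assumed −1.0, averaged over individual values. Competition was checked by Schild plot.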
# [4] = biological target: T2, Urotensin-2 receptor (Rattus norvegicus, UniProt P49684); assay: Antagonist activity at rat UT receptor; type: functional; details: read-out: pA2 (converted)
# T2 sequence (P49684 whole entry): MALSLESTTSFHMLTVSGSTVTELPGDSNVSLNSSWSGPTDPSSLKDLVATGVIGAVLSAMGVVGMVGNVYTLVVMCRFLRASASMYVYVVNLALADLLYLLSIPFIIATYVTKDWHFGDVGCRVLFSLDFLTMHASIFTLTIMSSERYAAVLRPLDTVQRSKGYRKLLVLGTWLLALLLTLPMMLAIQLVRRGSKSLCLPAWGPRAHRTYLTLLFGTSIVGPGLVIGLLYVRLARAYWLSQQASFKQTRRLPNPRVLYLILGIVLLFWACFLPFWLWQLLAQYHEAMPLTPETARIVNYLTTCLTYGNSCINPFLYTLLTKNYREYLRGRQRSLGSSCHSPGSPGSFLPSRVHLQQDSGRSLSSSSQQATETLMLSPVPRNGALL
# In short: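 The control strip received cumulative hU-II. The test strip received the antagonist for 30 min, then cumulative hU-II. KCl 80 mM at the end gave the maximal contraction. pK_B = log(dose ratio − 1) − log[antagonist], slope assumed −1.0, averaged over individual values. Competition was checked by Schild plot.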
Structure (SMILES),Ki [1],Emax [3] [%],other results
CC(C)[C@H](NC(=O)[C@@H]1CSSC(C)(C)[C@H](NC(=O)[C@@H](N)CC(=O)O)C(=O)N[C@@H](Cc2ccccc2)C(=O)N[C@H](Cc2c[nH]c3ccccc23)C(=O)N[C@@H](CCCN)C(=O)N[C@@H](Cc2ccc(O)cc2)C(=O)N1)C(=O)O,2000 nM (antagonist),,Activity [2]: inactive
CC(C)[C@H](NC(=O)[C@@H]1CSSC[C@H](NC(=O)[C@@H](N)CC(=O)O)C(=O)N[C@@H](Cc2ccccc2)C(=O)N[C@@H](Cc2c[nH]c3ccccc23)C(=O)N[C@@H](CCCCN)C(=O)N[C@@H](Cc2ccc(O)cc2)C(=O)N1)C(=O)O [listing 1 of 2 here],,,pEC50 [2]: 8.60
CC(C)[C@H](NC(=O)[C@@H]1CSSC(C)(C)[C@H](NC(=O)[C@@H](N)CC(=O)O)C(=O)N[C@@H](Cc2ccccc2)C(=O)N[C@H](Cc2c[nH]c3ccccc23)C(=O)N[C@@H](CCCCN)C(=O)N[C@@H](Cc2ccc(O)cc2)C(=O)N1)C(=O)O [listing 1 of 2 here],,33,
CC(C)[C@H](NC(=O)[C@@H]1CSSC[C@H](NC(=O)[C@@H](N)CC(=O)O)C(=O)N[C@@H](Cc2ccccc2)C(=O)N[C@H](Cc2c[nH]c3ccccc23)C(=O)N[C@@H](CCCCN)C(=O)N[C@@H](Cc2ccc(O)cc2)C(=O)N1)C(=O)O [listing 1 of 2 here],,42,
CC(C)[C@H](NC(=O)[C@@H]1CSSC(C)(C)[C@@H](NC(=O)[C@@H](N)CC(=O)O)C(=O)N[C@@H](Cc2ccccc2)C(=O)N[C@H](Cc2c[nH]c3ccccc23)C(=O)N[C@H](CCCN)C(=O)N[C@@H](Cc2ccc(O)cc2)C(=O)N1)C(=O)O,,,Activity ([2]; filed as partial agonist): Partial agonist
CC(C)[C@H](NC(=O)[C@@H]1CSSC(C)(C)[C@H](NC(=O)[C@@H](N)CC(=O)O)C(=O)N[C@@H](Cc2ccccc2)C(=O)N[C@@H](Cc2c[nH]c3ccccc23)C(=O)N[C@@H](CCCCN)C(=O)N[C@@H](Cc2ccc(O)cc2)C(=O)N1)C(=O)O [listing 1 of 2 here],,97,
CC(C)[C@H](NC(=O)[C@@H]1CSSC(C)(C)[C@H](NC(=O)[C@@H](N)CC(=O)O)C(=O)N[C@@H](Cc2ccccc2)C(=O)N[C@H](Cc2c[nH]c3ccccc23)C(=O)N[C@@H](CCCCN)C(=O)N[C@@H](Cc2ccc(O)cc2)C(=O)N1)C(=O)O [listing 2 of 2 here],1.26 nM (antagonist),,pEC50 [2]: 7.20
CC(C)[C@H](NC(=O)[C@@H]1CSSC(C)(C)[C@H](NC(=O)[C@@H](N)CC(=O)O)C(=O)N[C@@H](Cc2ccccc2)C(=O)N[C@@H](Cc2c[nH]c3ccccc23)C(=O)N[C@@H](CCCN)C(=O)N[C@@H](Cc2ccc(O)cc2)C(=O)N1)C(=O)O [listing 1 of 2 here],15.8 nM (antagonist),,
CC(C)[C@H](NC(=O)[C@@H]1CSSC[C@H](NC(=O)[C@@H](N)CC(=O)O)C(=O)N[C@@H](Cc2ccccc2)C(=O)N[C@@H](Cc2c[nH]c3ccccc23)C(=O)N[C@@H](CCCN)C(=O)N[C@@H](Cc2ccc(O)cc2)C(=O)N1)C(=O)O [listing 1 of 2 here],,36,
CC(C)[C@H](NC(=O)[C@@H]1CSSC(C)(C)[C@@H](NC(=O)[C@@H](N)CC(=O)O)C(=O)N[C@@H](Cc2ccccc2)C(=O)N[C@H](Cc2c[nH]c3ccccc23)C(=O)N[C@@H](CCCN)C(=O)N[C@@H](Cc2ccc(O)cc2)C(=O)N1)C(=O)O,,,Activity [2]: inactive
CC(C)[C@H](NC(=O)[C@@H]1CSSC[C@H](NC(=O)[C@@H](N)CC(=O)O)C(=O)N[C@@H](Cc2ccccc2)C(=O)N[C@@H](Cc2c[nH]c3ccccc23)C(=O)N[C@@H](CCCN)C(=O)N[C@@H](Cc2ccc(O)cc2)C(=O)N1)C(=O)O [listing 2 of 2 here],10 nM (antagonist),,Kb [4]: 50.1 nM (antagonist)
CC(C)[C@H](NC(=O)[C@@H]1CSSC[C@@H](NC(=O)[C@@H](N)CC(=O)O)C(=O)N[C@@H](Cc2ccccc2)C(=O)N[C@H](Cc2c[nH]c3ccccc23)C(=O)N[C@@H](CCCN)C(=O)N[C@@H](Cc2ccc(O)cc2)C(=O)N1)C(=O)O,,,Activity [2]: inactive
CC(C)[C@H](NC(=O)[C@@H]1CSSC(C)(C)[C@H](NC(=O)[C@@H](N)CC(=O)O)C(=O)N[C@@H](Cc2ccccc2)C(=O)N[C@@H](Cc2c[nH]c3ccccc23)C(=O)N[C@@H](CCCCN)C(=O)N[C@@H](Cc2ccc(O)cc2)C(=O)N1)C(=O)O [listing 2 of 2 here],,,pEC50 [2]: 9.60
CC(C)[C@H](NC(=O)[C@@H]1CSSC[C@H](NC(=O)[C@@H](N)CC(=O)O)C(=O)N[C@@H](Cc2ccccc2)C(=O)N[C@H](Cc2c[nH]c3ccccc23)C(=O)N[C@@H](CCCCN)C(=O)N[C@@H](Cc2ccc(O)cc2)C(=O)N1)C(=O)O [listing 2 of 2 here],1.26 nM (antagonist),,pEC50 [2]: 7.20
CC(C)[C@H](NC(=O)[C@@H]1CSSC(C)(C)[C@H](NC(=O)[C@@H](N)CC(=O)O)C(=O)N[C@@H](Cc2ccccc2)C(=O)N[C@H](Cc2c[nH]c3ccccc23)C(=O)N[C@H](CCCN)C(=O)N[C@@H](Cc2ccc(O)cc2)C(=O)N1)C(=O)O [listing 1 of 2 here],398 nM (antagonist),,
CC(C)[C@H](NC(=O)[C@@H]1CSSC[C@@H](NC(=O)[C@@H](N)CC(=O)O)C(=O)N[C@@H](Cc2ccccc2)C(=O)N[C@@H](Cc2c[nH]c3ccccc23)C(=O)N[C@@H](CCCN)C(=O)N[C@@H](Cc2ccc(O)cc2)C(=O)N1)C(=O)O,,,Activity ([2]; filed as partial agonist): Partial agonist
CC(C)[C@H](NC(=O)[C@@H]1CSSC(C)(C)[C@@H](NC(=O)[C@@H](N)CC(=O)O)C(=O)N[C@@H](Cc2ccccc2)C(=O)N[C@@H](Cc2c[nH]c3ccccc23)C(=O)N[C@@H](CCCN)C(=O)N[C@@H](Cc2ccc(O)cc2)C(=O)N1)C(=O)O,,,Activity ([2]; filed as partial agonist): Partial agonist
CC(C)[C@H](NC(=O)[C@@H]1CSSC[C@H](NC(=O)[C@H](CC(=O)O)NC(=O)[C@@H]2CCCN2C(=O)[C@@H](NC(=O)[C@@H](N)CCC(=O)O)[C@@H](C)O)C(=O)N[C@@H](Cc2ccccc2)C(=O)N[C@@H](Cc2c[nH]c3ccccc23)C(=O)N[C@@H](CCCCN)C(=O)N[C@@H](Cc2ccc(O)cc2)C(=O)N1)C(=O)O [HUMAN UROTENSIN II],,100,pEC50 [2]: 8.30
CC(C)[C@H](NC(=O)[C@@H]1CSSC[C@H](NC(=O)[C@@H](N)CC(=O)O)C(=O)N[C@@H](Cc2ccccc2)C(=O)N[C@H](Cc2c[nH]c3ccccc23)C(=O)N[C@@H](CCCN)C(=O)N[C@@H](Cc2ccc(O)cc2)C(=O)N1)C(=O)O,12.6 nM (antagonist),,Kb [4]: 10 nM (antagonist)
CC(C)[C@H](NC(=O)[C@@H]1CSSC(C)(C)[C@H](NC(=O)[C@@H](N)CC(=O)O)C(=O)N[C@@H](Cc2ccccc2)C(=O)N[C@@H](Cc2c[nH]c3ccccc23)C(=O)N[C@@H](CCCN)C(=O)N[C@@H](Cc2ccc(O)cc2)C(=O)N1)C(=O)O [listing 2 of 2 here],,22,
CC(C)[C@H](NC(=O)[C@@H]1CSSC[C@H](NC(=O)[C@@H](N)CC(=O)O)C(=O)N[C@@H](Cc2ccccc2)C(=O)N[C@@H](Cc2c[nH]c3ccccc23)C(=O)N[C@@H](CCCCN)C(=O)N[C@@H](Cc2ccc(O)cc2)C(=O)N1)C(=O)O [listing 2 of 2 here],,100,
CC(C)[C@H](NC(=O)[C@@H]1CSSC(C)(C)[C@H](NC(=O)[C@@H](N)CC(=O)O)C(=O)N[C@@H](Cc2ccccc2)C(=O)N[C@H](Cc2c[nH]c3ccccc23)C(=O)N[C@H](CCCN)C(=O)N[C@@H](Cc2ccc(O)cc2)C(=O)N1)C(=O)O [listing 2 of 2 here],,25,
